A short description of assay [1]: reducers of endogenous Her2 protein level, primary screen, SKBR3 breast tumor cells, AlphaScreen, ATP viability (AID 461;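 active = Her2 level under about 52% in both replicate screens, with viability over 70% of control, limit read from the data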;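 as to Her2 level: lower value means less Her2 protein in the cells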;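 as to viability: percent of carrier control wells set as 100% viability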). The note with it: 18-24 h, measured here: SKBR3 viability, ATP luminescence, at 10 µM.
Assay [2] deals with Receptor tyrosine-protein kinase erbB-2 (Homo sapiens) (UniProt P04626). The assay is described as above. The note with it: 18-24 h, at 10 µM, stronger effect = lower value.
Chain of Receptor tyrosine-protein kinase erbB-2 (Homo sapiens) (P04626 whole entry, looked up): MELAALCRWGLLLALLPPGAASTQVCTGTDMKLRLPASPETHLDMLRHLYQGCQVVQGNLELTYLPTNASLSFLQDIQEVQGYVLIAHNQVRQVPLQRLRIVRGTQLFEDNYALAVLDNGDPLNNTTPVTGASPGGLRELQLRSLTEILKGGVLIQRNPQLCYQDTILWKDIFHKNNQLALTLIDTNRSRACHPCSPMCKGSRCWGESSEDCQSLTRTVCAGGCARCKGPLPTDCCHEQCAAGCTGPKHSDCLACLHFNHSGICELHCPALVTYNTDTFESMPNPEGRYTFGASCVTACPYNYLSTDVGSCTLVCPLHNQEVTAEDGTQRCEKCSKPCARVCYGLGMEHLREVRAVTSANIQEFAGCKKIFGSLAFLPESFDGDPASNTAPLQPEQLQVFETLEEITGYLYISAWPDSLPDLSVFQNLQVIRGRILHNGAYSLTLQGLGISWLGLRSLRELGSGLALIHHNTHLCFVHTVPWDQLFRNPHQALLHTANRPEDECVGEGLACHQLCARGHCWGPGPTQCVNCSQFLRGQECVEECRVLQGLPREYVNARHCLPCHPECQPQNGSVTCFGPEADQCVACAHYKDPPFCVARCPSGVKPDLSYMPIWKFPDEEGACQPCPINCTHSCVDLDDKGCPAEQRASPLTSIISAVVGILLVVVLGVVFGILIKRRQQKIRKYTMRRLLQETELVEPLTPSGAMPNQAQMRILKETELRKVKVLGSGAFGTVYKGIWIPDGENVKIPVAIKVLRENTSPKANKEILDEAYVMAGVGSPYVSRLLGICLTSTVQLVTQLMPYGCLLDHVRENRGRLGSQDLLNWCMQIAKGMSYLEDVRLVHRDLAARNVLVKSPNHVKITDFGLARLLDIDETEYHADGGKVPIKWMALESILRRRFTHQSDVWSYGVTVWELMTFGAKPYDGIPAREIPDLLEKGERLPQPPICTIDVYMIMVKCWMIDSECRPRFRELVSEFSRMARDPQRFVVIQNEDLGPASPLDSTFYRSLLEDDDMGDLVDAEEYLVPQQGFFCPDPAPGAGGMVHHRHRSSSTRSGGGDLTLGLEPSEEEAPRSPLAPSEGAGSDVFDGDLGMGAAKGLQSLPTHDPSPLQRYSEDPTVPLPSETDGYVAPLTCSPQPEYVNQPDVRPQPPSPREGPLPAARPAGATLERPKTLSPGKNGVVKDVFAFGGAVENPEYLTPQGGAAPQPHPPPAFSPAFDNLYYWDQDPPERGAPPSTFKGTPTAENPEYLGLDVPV
The nature of assay [3]: SK-BR-3 cell growth inhibitors, pilot screen, 24 h, human (AID 572;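 active = viability at or below 10% of carrier control in both of two separate runs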;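 also: compound exposure lasted between 18 and 24 h rather than exactly 24 h; 100% = carrier-treated control wells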). The note with it: SK-BR-3 viability, CellTiter-Glo luminescence, at 10 µM, stronger effect = lower value. For orientation: ATP-based viability assays read luminescence as a measure of living cells.
Assay [4] can be described thus: HUVEC growth inhibition – cell-based, human, primary screen (AID 575).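 Also: 100% = median of untreated cell wells with 0.1% DMSO on each plate.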 The note with it: HUVEC proliferation, CellTiter-Glo luminescence, 72 h; at 10 µM; stronger effect = lower value. In outline: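 Timing: 72 h treatment at 37 °C; material: HUVEC primary cells; technique: CellTiter-Glo luminescence measuring cellular ATP; controls: vehicle and MePR control wells; measure: percent of median DMSO-control luminescence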

A short description of assay [5]: growth inhibitors of H69AR lung tumor, primary screen, human, duplicate replicates (AID 580;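 active = viability at or under a set limit in both replicates, limit being median viability minus 3 SD, cut at about 48% in these data, passing the limit was not always enough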;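 also: 100% = mean luminescence of untreated wells and 0% = no signal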). The following applies: H69AR lung tumor cells viability, ATP luminescence, 72 h; at 10 µM; stronger effect = lower value.
Assay [6] can be described thus: reversal of MRP1-mediated doxorubicin resistance, pilot screen, H69AR cells, doxorubicin co-treatment (AID 601;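 active = viability loss from added drug above about 55%, and viability with drug at most 40%, in both replicates, limit read from the data, passing the limit was not always enough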). The following applies: CellTiter-Glo, 72 h, at 10 µM; for differential viability (reversal): stronger effect = higher value.
A short description of assay [7]: 384-well plate pilot, post-Golgi transport modulator project, inhibition of yeast transport mutant growth (AID 636; in the data active = inhibition above about 31%). The following applies: absorbance 615 nm, about 18 h, stronger effect = higher value.
A short description of assay [8]: growth suppression of yeast trafficking mutant, preliminary HTS, modulators of trafficking downstream of Golgi apparatus project, 1536-format plate, OD 615 nm (AID 637; in the data active = inhibition above about 30%). The following applies: yeast transport mutant growth, absorbance 615 nm, 18 h; stronger effect = higher value.
Setting [9] is: H69AR cells + 2 uM doxorubicin, measured here: viability with 2 uM doxorubicin, stronger effect = lower value.
Where [10] appears, read: H69AR cells, compound alone cytotoxicity.

Usually viability stands for a read-out of living cells in per cent, often relative to untreated cells. In general, inhibition refers to the relative decrease from the control value, in per cent.

Activity calls are given as the source filed them.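 The calls were made as follows, unless noted: active = viability at or below 30% in both replicate assays; inconclusive = viability at or below 30% in just one of the two assays; inactive = the rest.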

Regarding `N#CC1=C(N)SC(N)=C(C#N)C1CCc1ccccc1`, the viability in assay [1] was 79.5%; in assay [3], 79.5% (inactive); in assay [4], 44.8% (inactive); in assay [5] it was 23.3% (active); in assay [6] (setting [9]) it was 31.9%; in assay [6] (setting [10]), 23.3%. Further, the Her2 level in assay [2] is 77.5% (inactive). Further, the differential viability (reversal) in assay [6] (H69AR cells + 2 uM doxorubicin) is -8.65% (inactive). Besides, the inhibition in assay [7] is -2.11% (inactive); in assay [8] it was -0.36% (inactive).
Consider `CCN1CCCC1CN=Cc1c(O)n(-c2ccccc2)c(=O)c2ccccc12` (stereo not given), for which the viability in assay [1] was 82%; in assay [3] it was 82% (inactive); in assay [4] it was 96.9% (inactive); in assay [5], 92.9% (inactive); in assay [6] (setting [9]) it was 95%; in assay [6] (setting [10]) it was 92.9%. In addition, in assay [2], the Her2 level is 106% (inactive). Besides, the differential viability (reversal) in assay [6] (H69AR cells + 2 uM doxorubicin) was -2.08% (inactive). Moreover, the inhibition in assay [7] was -6.89% (inactive); in assay [8], -2.54% (inactive).
As for `Cc1cc(=O)n2[nH]c(COc3ccccc3)nc2n1`, the viability was 101% in assay [1]; 101% (inactive) in assay [3]; 94.1% (inactive) in assay [4]; 108% (inactive) in assay [5]; 94% in assay [6] (setting [9]); 108% in assay [6] (setting [10]). Also, the Her2 level in assay [2] is 105% (inactive). For the same compound, the differential viability (reversal) in assay [6] (H69AR cells + 2 uM doxorubicin) is 14% (inactive). Moreover, the values for the inhibition in assay [7] and in assay [8] were -5.33% (inactive) and -6.13% (inactive), respectively.
Turning to `CCN(CC)S(=O)(=O)c1cccc2c(N(C)C)cccc12`, the viability was 99.5% in assay [1]; 99.5% (inactive) in assay [3]; 107% (inactive) in assay [4]; 93.3% (inactive) in assay [5]; 89.2% in assay [6] (setting [9]); 93.3% in assay [6] (setting [10]). The Her2 level in assay [2] was 112% (inactive). In addition, the differential viability (reversal) in assay [6] (H69AR cells + 2 uM doxorubicin) is 4.14% (inactive). Further, the inhibition was -4.93% (inactive) in assay [7] and -4.52% (inactive) in assay [8].
`C=CCNC(=O)CSc1ccc(Cl)cc1`: the viability in assay [1] is 88.5%; in assay [3], 88.5% (inactive); in assay [4] it was 109% (inactive); in assay [5], 81.4% (inactive); in assay [6] (setting [9]) it was 88.8%; in assay [6] (setting [10]) it was 81.4%. Further, the Her2 level in assay [2] is 106% (inactive). For the same compound, the differential viability (reversal) in assay [6] (H69AR cells + 2 uM doxorubicin) was -7.45% (inactive). The inhibition in assay [7] is -4.21% (inactive); in assay [8], 3.11% (inactive).
Take `CCN(CCCNC(=O)C1CCCN(S(=O)(=O)c2cnc[nH]2)C1)c1ccccc1` (stereo not given): the viability in assay [1] was 94%; in assay [3] it was 94% (inactive); in assay [4], 104% (inactive); in assay [5], 94.8% (inactive); in assay [6] (setting [9]), 88.2%; in assay [6] (setting [10]) it was 94.8%. Further, the Her2 level in assay [2] is 93% (inactive). In addition, in assay [6] (H69AR cells + 2 uM doxorubicin), the differential viability (reversal) was 6.6% (inactive). Further, the inhibition was -1.87% (inactive) in assay [7] and -1.64% (inactive) in assay [8].
As to `COC(=O)C1=C(C)C(c2cccs2)NC(=O)N1C` (stereo not given), the viability in assay [1] was 92.5%; in assay [3], 92.5% (inactive); in assay [4] it was 102% (inactive); in assay [5] it was 95.3% (inactive); in assay [6] (setting [9]), 85.2%; in assay [6] (setting [10]), 95.3%. The Her2 level in assay [2] is 86.5% (inactive). For the same compound, the differential viability (reversal) in assay [6] (H69AR cells + 2 uM doxorubicin) was 10.1% (inactive). Further, the inhibition was -6.13% (inactive) in assay [7] and 1.48% (inactive) in assay [8].
Take `CC(c1ccccc1)N1C(=O)c2ccc(C(=O)NCc3ccco3)cc2C1=O` (stereo not given): the viability in assay [1] is 104%; in assay [3], 104% (inactive); in assay [4] it was 93.6% (inactive); in assay [5], 95.7% (inactive); in assay [6] (setting [9]), 90.1%; in assay [6] (setting [10]), 95.7%. Moreover, the Her2 level in assay [2] is 84% (inactive). Further, the differential viability (reversal) in assay [6] (H69AR cells + 2 uM doxorubicin) was 5.55% (inactive). For the same compound, the inhibition was -3.16% (inactive) in assay [7] and -4.92% (inactive) in assay [8].
Consider `CCc1cc(C)cc(OCCNC(=O)c2ncn[nH]2)c1`, for which the viability in assay [1] was 117%; in assay [3], 117% (inactive); in assay [4] it was 89.7% (inactive); in assay [5], 90.8% (inactive); in assay [6] (setting [9]), 81.1%; in assay [6] (setting [10]), 90.8%. Moreover, in assay [2], the Her2 level is 110% (inactive). Besides, in assay [6] (H69AR cells + 2 uM doxorubicin), the differential viability (reversal) was 9.78% (inactive). Also, the inhibition in assay [7] was -3.95% (inactive); in assay [8], -1.29% (inactive).
`Cc1cc(Cl)c(S(=O)(=O)NC2CCCCC2)cc1OCC(=O)Nc1nncs1`: the viability in assay [1] was 107%; in assay [3], 107% (inactive); in assay [4], 86.5% (inactive); in assay [5] it was 90.1% (inactive); in assay [6] (setting [9]), 93.6%; in assay [6] (setting [10]) it was 90.1%. In addition, the Her2 level in assay [2] was 88% (inactive). Besides, the differential viability (reversal) in assay [6] (H69AR cells + 2 uM doxorubicin) was -3.42% (inactive). For the same compound, the results for the inhibition in assay [7] and in assay [8] were -4.74% (inactive) and -3.17% (inactive), respectively.
On to `CC(=O)c1cccc(N(CC(=O)N2CCCC2)S(C)(=O)=O)c1`, for which the viability is 91.5% in assay [1]; 91.5% (inactive) in assay [3]; 99.3% (inactive) in assay [4]; 99.7% (inactive) in assay [5]; 94.1% in assay [6] (setting [9]); 99.7% in assay [6] (setting [10]). In addition, in assay [2], the Her2 level is 93% (inactive). In assay [6] (H69AR cells + 2 uM doxorubicin), the differential viability (reversal) was 5.66% (inactive). The inhibition in assay [7] was -6.67% (inactive); in assay [8], 0.48% (inactive).
In the case of `Cc1cc(OCC(=O)N2CCOCC2)cc2oc(=O)c3ccccc3c12`, the viability was 108% in assay [1]; 108% (inactive) in assay [3]; 109% (inactive) in assay [4]; 85.1% (inactive) in assay [5]; 85.9% in assay [6] (setting [9]); 85.1% in assay [6] (setting [10]). In addition, the Her2 level in assay [2] was 100% (inactive). Also, the differential viability (reversal) in assay [6] (H69AR cells + 2 uM doxorubicin) was -0.74% (inactive). Also, the inhibition in assay [7] was 0.39% (inactive); in assay [8], -10.8% (inactive).
As to `CCN(CCCNC(=O)CC1Oc2ccc(C)cc2NC1=O)Cc1ccccc1` (stereo not given), the viability in assay [1] was 116%; in assay [3], 116% (inactive); in assay [4], 97.8% (inactive); in assay [5] it was 85% (inactive); in assay [6] (setting [9]) it was 80.8%; in assay [6] (setting [10]), 85%. For the same compound, the Her2 level in assay [2] is 94.5% (inactive). In assay [6] (H69AR cells + 2 uM doxorubicin), the differential viability (reversal) was 4.2% (inactive). Besides, the values for the inhibition in assay [7] and in assay [8] were -2.27% (inactive) and -2.13% (inactive), respectively.
Consider `Cc1ccc(S(=O)(=O)N2CCOCC2)cc1C(=O)OCC(=O)N1CCc2ccccc2C1`, for which the viability in assay [1] is 82.5%; in assay [3], 82.5% (inactive); in assay [4], 99.9% (inactive); in assay [5], 87.9% (inactive); in assay [6] (setting [9]) it was 95.2%; in assay [6] (setting [10]), 87.9%. Moreover, the Her2 level in assay [2] was 87.5% (inactive). Further, the differential viability (reversal) in assay [6] (H69AR cells + 2 uM doxorubicin) is -7.28% (inactive). In addition, the inhibition is -4% (inactive) in assay [7] and 2.95% (inactive) in assay [8].

The values are drawn from PubChem BioAssay.
